TRPC4 agonist – activators of mouse TRPC4 channel | HEK293 TRPC4beta/mu-opioid, Fluo4 calcium fluorescence; hits give high values | 310,000 compounds, 0.49% hits | AID 2237 | B-score at 10 µM | Q9QUQ5;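 active = B-score above 5 SD of library B-scores, and initial fluorescence ratio not above library mean plus 5 SD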;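 note: positive B-score marks a calcium rise read as TRPC4 activation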
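Assay system: HEK293 stable line with TRPC4beta plus mu-opioid receptor; schedule: 45 min room-temperature Fluo4 loading, 110 s read; technique: kinetic Fluo4 calcium fluorescence; evaluation: integrated baseline-normalised fluorescence ratio, converted to per-well B score; controls: buffer (low) and maximal DAMGO (high)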
TRPC4 block – blocks the mouse TRPC4 cation channel. AID 2247. 300,000 compounds, 0.39% hits. HEK293 TRPC4beta/mu-opioid, DAMGO-evoked Fluo4 calcium flux; hits give low values. Q9QUQ5. B-score at 10 µM;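 active = B-score over 3 SD under the library average, no early fluorescence shift, positive overall ratio signal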
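Signal: kinetic Fluo4 fluorescence imaging of calcium influx. Material: stable TRPC4beta/mu-opioid receptor HEK293 cells. Probe or stimulus: DAMGO in two steps, submaximal then maximal.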
TRPC4 PAM – allosterically enhances the mouse TRPC4 cation channel; AID 2227; HEK293 TRPC4beta/mu-opioid, DAMGO EC20, Fluo-4 Ca2+ flux; hits give high values; 310,000 compounds, 0.42% hits; Q9QUQ5; B-score at 10 µM;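 active = B-score of calcium response area above 5 SD of library B-scores, with initial fluorescence ratio within 5 SD of library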
TRPC6 activator – mouse TRPC6 channel activation. HEK293-TRPC6 membrane potential dye fluorescence; hits give high values. 310,000 compounds, 0.13% hits. B-score at 10 µM;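 active = B-score of the integrated fluorescence ratio above library mean plus 3 SD, and starting fluorescence ratio within library mean plus 5 SD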;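 note: higher score means more depolarization so channel activation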
Target sequence (Q61143 whole entry, looked up): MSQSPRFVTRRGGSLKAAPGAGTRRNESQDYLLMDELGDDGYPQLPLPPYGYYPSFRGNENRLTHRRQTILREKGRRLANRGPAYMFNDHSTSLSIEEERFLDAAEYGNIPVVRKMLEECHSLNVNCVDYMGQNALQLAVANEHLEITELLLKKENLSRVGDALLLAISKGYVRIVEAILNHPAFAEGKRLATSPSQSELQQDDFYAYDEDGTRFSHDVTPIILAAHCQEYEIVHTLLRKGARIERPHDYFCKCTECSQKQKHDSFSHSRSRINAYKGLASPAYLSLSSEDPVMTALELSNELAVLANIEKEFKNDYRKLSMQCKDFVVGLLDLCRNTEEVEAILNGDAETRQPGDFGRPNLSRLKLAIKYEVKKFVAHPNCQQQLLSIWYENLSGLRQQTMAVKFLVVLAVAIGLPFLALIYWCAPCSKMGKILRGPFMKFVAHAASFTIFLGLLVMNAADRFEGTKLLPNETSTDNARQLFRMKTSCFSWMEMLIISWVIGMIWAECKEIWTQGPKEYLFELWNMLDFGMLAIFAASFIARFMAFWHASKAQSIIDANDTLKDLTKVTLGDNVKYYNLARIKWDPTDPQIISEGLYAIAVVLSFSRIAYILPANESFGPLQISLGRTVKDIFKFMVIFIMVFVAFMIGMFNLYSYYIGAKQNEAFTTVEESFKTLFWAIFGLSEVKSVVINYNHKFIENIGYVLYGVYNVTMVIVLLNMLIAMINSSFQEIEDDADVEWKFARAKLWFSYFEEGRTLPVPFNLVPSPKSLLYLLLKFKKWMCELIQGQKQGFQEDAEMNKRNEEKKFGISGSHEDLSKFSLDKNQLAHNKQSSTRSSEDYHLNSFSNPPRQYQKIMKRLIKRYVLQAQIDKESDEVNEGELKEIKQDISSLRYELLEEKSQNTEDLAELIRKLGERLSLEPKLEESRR
TRPC6 inh – mouse TRPC6 channel inhibition | Q61143 | HEK293-TRPC6, membrane potential dye, ACh-evoked depolarization; hits give low values | B-score at 10 µM | 310,000 compounds, 1.1% hits;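 active = B-score under library mean minus 3 SD, initial fluorescence not abnormally high, positive integrated signal ratio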;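 note: B-score derived from integrated fluorescence ratio over the kinetic read; more negative B-score means stronger inhibition of depolarization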
Large screens that a line does not name were inactive. In the library only some 2.3% were active in any assay of this set; here they are far more common.

Nc1nc2ccccc2n1CCOc1ccc(F)cc1	TRPC4 block -6
N#Cc1c(-c2ccccc2)nc(SCC(=O)NC2CCCCC2)[nH]c1=O	none
CN(C(=O)CC1C(=O)NCCN1Cc1cccc(C(F)(F)F)c1)C1CCOCC1 (stereo not given)	none
O=C(Cc1ccccc1F)NC1CCCN(Cc2ccc(Cl)cc2)C1 (stereo not given)	TRPC4 agonist 44
COc1cccc(/C=N/NC(=O)c2nc(-c3ccccc3)cc(-c3ccccc3)n2)c1O	none
COc1ccccc1CNC(=O)COc1ccc(S(=O)(=O)N2CCOCC2)cc1C	none
O=C(NC(C(=O)N/N=C/c1ccncc1)c1n[nH]c(=O)c2ccccc12)c1ccccc1 (stereo not given)	none
Cc1ccccc1CCN(C(=O)c1csnn1)C(C(=O)NC1CCCC1)c1ccco1 (stereo not given)	none
O=[N+]([O-])c1cc(-c2ccc(/C=N/n3cnnc3)o2)ccc1Cl	TRPC6 inh -13
COc1cc(/C=C2/C(=O)NN(c3ccc(Cl)c(Cl)c3)C2=O)cc([N+](=O)[O-])c1O	none
O=C(NCCc1ccccc1)C(=O)NCC1OCCCN1S(=O)(=O)c1cccs1 (stereo not given)	none
COc1ccc(N2CCN(C(=O)CN(Cc3ccc(Cl)cc3)S(C)(=O)=O)CC2)cc1	none
CCCn1ncc(CN2CCC(n3nccc3NC(=O)CCc3ccccc3)CC2)c1C	TRPC4 agonist 100
COc1ccc(NC(=O)NC2CCCCCCC2)cc1	none
COc1ccc(C(=O)Nc2ccc(NC(=O)C3CC3)nc2)cc1	none
Cc1ccc(/C=C2\SC(=S)N(C(Cc3ccccc3)C(=O)O)C2=O)cc1 (stereo not given)	TRPC4 block -8
CC(Oc1ccc(Br)cc1)C(=O)Nc1ccc(S(=O)(=O)N(C)C2CCN(C)CC2)cc1 (stereo not given)	TRPC4 agonist 63
Cc1c(OC(C)C(=O)NCC2CCC(C(=O)O)CC2)ccc2c(-c3ccccc3)cc(=O)oc12 (stereo not given)	none
CSCC[C@H](NC(=O)N1CCn2c1nc1ccccc12)C(=O)NCc1ccc(C)cc1	TRPC4 PAM 43
OC(CNCCc1ccc(C(F)(F)F)cc1)COc1ccc2ccccc2c1 (stereo not given)	TRPC4 PAM 24
CC(C)=CCN1CCN(Cc2cc(F)ccc2-n2nc(C)cc2C)CC1CCO (stereo not given)	none
CC(C)CN1C(=O)c2ccc(NC(=O)Cc3ccccc3)cc2C1=O	none
CCn1cc(CN2CCC(n3nccc3NC(=O)CCc3ccccc3)CC2)cn1	TRPC4 agonist 73
CN(CCOc1ccc(Br)cc1)CC(O)c1ccccc1 (stereo not given)	TRPC4 agonist 149
CCN(CC)CCN1C(=O)C2C(C(=O)Nc3cc(C)cc(C)c3)C3C=CC2(O3)C1C(=O)NC1CCCCC1 (stereo not given)	TRPC4 agonist 47
O=C1CC2(CCN(S(=O)(=O)c3ccccc3F)CC2)Oc2ccccc21	TRPC4 PAM 30
CC(C)(CO)NC(=O)c1ccc2c(c1)C(=O)c1ccccc1-2	TRPC4 PAM 11
NC(=O)C(c1ccc(Cl)cc1Cl)c1ncc(C(F)(F)F)cc1Cl (stereo not given)	TRPC4 PAM 14
CN(CCOc1ccc(Cl)cc1)CC(O)c1ccccc1 (stereo not given)	TRPC4 agonist 126
CCc1ccc2nc3n[nH]c(N)c3cc2c1	TRPC4 agonist 68
O=C(CC1SC(=O)NC1=O)Nc1ccc(Cl)cc1 (stereo not given)	TRPC4 agonist 45
COc1ccc(C(=O)O)cc1S(=O)(=O)Nc1ccccc1Cc1ccccc1	none
CCOC(=O)C1C(=O)C=C(c2ccc(C)cc2)CC1c1cccc([N+](=O)[O-])c1 (stereo not given)	TRPC4 PAM 24
NC(=Nc1ccccc1)NC(=O)c1nc(Cl)c(N)nc1N	none
CCC(C(=O)NC(C)(C)C)N(Cc1ccco1)C(=O)CNS(=O)(=O)c1ccc(OC)cc1 (stereo not given)	none
CN1CCN(CCOc2cccc(Cl)c2)CC1	TRPC4 PAM 14
CCCCNCc1cc(Cl)c(OCCC)c(OCC)c1	TRPC4 block -7
CCCCC(=O)Nc1cccc2c1C(=O)N(c1ccccc1)C2=O	TRPC4 PAM 24
COc1ccccc1C(=O)Nc1ccnn1C1CCN(Cc2cnn(C)c2C)CC1	none
c1ccn2cc(C34CC5CC(CC(C5)C3)C4)nc2c1	TRPC4 block -7
O=C(O)COc1ccccc1C(Nc1cccnc1)c1cc(Cl)c2cccnc2c1O (stereo not given)	none
O=C(CSc1nnc(NC(=O)c2ccc3c(c2)OCO3)s1)NCc1ccco1	TRPC4 PAM 11
Clc1cccc(OCCOCCN2CCNCC2)c1Cl	TRPC4 agonist 44
COc1ccc(-c2nsc3c(N4CCCCC4C)ncnc23)cc1 (stereo not given)	TRPC4 PAM 11
CCOc1ccccc1N(CC(=O)N1CCOCC1)S(=O)(=O)c1ccc(SC)cc1	TRPC4 agonist 175
CC(C(=O)NCCc1ccc(F)cc1)N1CCN(Cc2ccccc2)CC1 (stereo not given)	none
O=C(COC(=O)C1CC1)Nc1nc(-c2ccc(F)c(F)c2)cs1	TRPC4 block -6
Cc1csc2c(N3CCN(S(=O)(=O)c4ccc(Cl)cc4)CC3)ncnc12	TRPC4 PAM 10
COCCNC(=O)c1ccc2c(Cl)c3c(nc2c1)CCC3	none
COCCn1nnnc1C(C(C)C)N1CCSCC1 (stereo not given)	none
CC(=O)NC1(C(F)(F)F)NC(=O)N(c2ccc(F)cc2)C1=O (stereo not given)	none
Cc1ccc(S(=O)(=O)Nc2ccccc2C(=O)Nc2nc(-c3ccc(F)cc3)cs2)cc1	none
Clc1cc(Br)ccc1OCCCNCc1ccccc1	TRPC4 agonist 75
Cc1nc2ccccc2c2oc(C(=O)NCCCN3CC(C)CC(C)C3)cc12 (stereo not given)	TRPC4 agonist 83
Cc1cc(C)c(S(=O)(=O)NCCCn2ccnc2)c(C)c1	TRPC4 agonist 68
O=C(Nc1ccc(F)cc1)N1CCN2C(=O)c3ccccc3C12c1ccccc1 (stereo not given)	TRPC4 block -6
Cc1cccn2c(=O)c3cc(S(=O)(=O)c4ccc(F)cc4)c(=N)n(Cc4ccco4)c3nc12	none
Cc1[nH]n2c(=O)cc(-c3ccc([N+](=O)[O-])cc3)nc2c1-c1ccccc1	TRPC4 block -5
Cn1cc(CN2CCCCC2CO)c(-c2ccc(Oc3ccccc3)cc2)n1 (stereo not given)	TRPC4 block -7
O=C1C=C(O)CC(c2ccc(Cl)cc2)C1 (stereo not given)	none
Cc1ccc(NC(=O)CN2CCc3ccccc3C2)cc1F	TRPC4 block -7
CSCC[C@H](NC(=O)c1ccc(Cl)c(S(=O)(=O)N2CCCC2)c1)c1nc2ccccc2[nH]1	none
CN(C)S(=O)(=O)c1cccc(NC(=O)Cc2ccc(-c3ccccc3)cc2)c1	none
CC(=O)O[C@]1(C(C)=O)CC[C@H]2[C@@H]3C[C@H](C)C4=CC(=O)CC[C@]4(C)[C@H]3CC[C@@]21C	none
COCCNC(=S)Nc1ccc2nc(N3CCOCC3)cc(C)c2c1	none
O=C(NNC(=S)NC(=O)c1ccccc1)c1ccc([N+](=O)[O-])cc1	TRPC4 agonist 56
COC(=O)NCC(c1cccnc1)N1CCN(c2ccccc2OC)CC1 (stereo not given)	TRPC4 agonist 69
CN(C)c1cccc(C(=O)Nc2cccc(S(=O)(=O)NC3=NCCC3)c2)c1	none
